Measurements as given in ChEMBL document CHEMBL3272156, “(Vinylaryloxy)acetic acids. A new class of diuretic agents. 4. Various ((2-substituted and 2,2-disubstituted vinyl)aryloxy)acetic acids” (1976).

What was measured:
Type in all cases: functional, Canis lupus familiaris
Canis familiaris [1] = assay: Diuretic activity in mongrel dog anesthetized with sodium pentobarbital assessed as urine Na+ level at 10 mg/kg, iv measured after 15 to 45 mins post dose (reference value: 3 to 44 uequiv/min)
How it was run: (§1)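 Dogs given compound iv as the Na salt in water; clearance procedure per ref 1. Baseline is the mean of two 15-min clearance periods before dosing. Response is the mean of two consecutive 15-min periods of maximal Na+ excretion, usually 15–45 min after dosing. Values are from single representative experiments in a series of three or four dogs.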

Canis familiaris [2] = assay: Diuretic activity in mongrel dog anesthetized with sodium pentobarbital assessed as urine K+ level at 10 mg/kg, iv measured after 15 to 45 mins post dose (reference value: 10 to 44 uequiv/min); how it was run: as §1
Canis familiaris [3] = assay: Diuretic activity in mongrel dog anesthetized with sodium pentobarbital assessed as urine Cl- level at 10 mg/kg, iv measured after 15 to 45 mins post dose (reference value: 0 to 30 uequiv/min); how it was run: as §1
Canis familiaris [4] = assay: Diuretic activity in mongrel dog anesthetized with sodium pentobarbital assessed as urine volume at 10 mg/kg, iv measured after 15 to 45 mins post dose (reference value: 1 to 5 ml/min); how it was run: as §1
Canis familiaris [5] = assay: Diuretic activity in mongrel dog […] assessed as urine Na+ level per 6 hrs at 5 mg/kg, po as gelatin capsules (reference value: 2 equiv/6 hrs)
How it was run: (§2)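 Trained female mongrel dogs (8–10 kg) given 100 ml water the day before and fasted overnight. On test day they received 250 ml water orally, then 500 ml 1 h later. One hour after that, bladders were catheter-emptied and compound or placebo was given orally in gelatin capsules. Dogs were kept in metabolism cages, and spontaneous urine was pooled with catheter urine at 6 h. Volume and Na+, K+ and Cl− were measured; results are averages per dog group.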

Canis familiaris [6] = assay: Diuretic activity in mongrel dog […] assessed as urine K+ level per 6 hrs at 5 mg/kg, po as gelatin capsules (reference value: 1 equiv/6 hrs); how it was run: as §2
Canis familiaris [7] = assay: Diuretic activity in mongrel dog […] assessed as urine Cl- level per 6 hrs at 5 mg/kg, po as gelatin capsules (reference value: 2 equiv/6 hrs); how it was run: as §2
Canis familiaris [8] = assay: Diuretic activity in mongrel dog […] assessed as urine Na+ level per 6 hrs at 10 mg/kg, po as gelatin capsules (reference value: 2 equiv/6 hrs); how it was run: as §2
Canis familiaris [9] = assay: Diuretic activity in mongrel dog […] assessed as urine K+ level per 6 hrs at 10 mg/kg, po as gelatin capsules (reference value: 1 equiv/6 hrs); how it was run: as §2
Canis familiaris [10] = assay: Diuretic activity in mongrel dog […] assessed as urine Cl- level per 6 hrs at 10 mg/kg, po as gelatin capsules (reference value: 2 equiv/6 hrs); how it was run: as §2
Canis familiaris [11] = assay: Diuretic activity in mongrel dog anesthetized with sodium pentobarbital assessed as urine Na+ level at 25 mg/kg, iv measured after 15 to 45 mins post dose (reference value: 3 to 44 uequiv/min); how it was run: as §1
Canis familiaris [12] = assay: Diuretic activity in mongrel dog anesthetized with sodium pentobarbital assessed as urine K+ level at 25 mg/kg, iv measured after 15 to 45 mins post dose (reference value: 10 to 44 uequiv/min); how it was run: as §1
Canis familiaris [13] = assay: Diuretic activity in mongrel dog anesthetized with sodium pentobarbital assessed as urine Cl- level at 25 mg/kg, iv measured after 15 to 45 mins post dose (reference value: 0 to 30 uequiv/min); how it was run: as §1
Canis familiaris [14] = assay: Diuretic activity in mongrel dog anesthetized with sodium pentobarbital assessed as urine volume at 25 mg/kg, iv measured after 15 to 45 mins post dose (reference value: 1 to 5 ml/min); how it was run: as §1

SMILES | Activity (Canis familiaris [1]) [uEq/min] | Activity (Canis familiaris [2]) [uEq/min] | Activity (Canis familiaris [3]) [uEq/min] | Activity (Canis familiaris [4]) [mL/min] | Activity (Canis familiaris [11]) [uEq/min] | Activity (Canis familiaris [12]) [uEq/min] | Activity (Canis familiaris [13]) [uEq/min] | Activity (Canis familiaris [14]) [mL/min] | further results
N#C/C=C/c1ccc(OCC(=O)O)c(Cl)c1Cl | 448 | 59 | 484 | 6 |  |  |  |  | Activity (Canis familiaris [5]): 12 equiv; Activity (Canis familiaris [6]): 4 equiv; Activity (Canis familiaris [7]): 17 equiv
C=Cc1ccc(OCC(=O)O)c(Cl)c1Cl | 34 | 29 | 2 | 1 |  |  |  |  | 
CC(=O)/C(=C/c1ccc(OCC(=O)O)c(Cl)c1Cl)S(=O)(=O)c1ccccc1 | 183 | 58 | 166 | 3 |  |  |  |  | 
N#C/C(=C\c1ccc(OCC(=O)O)c(Cl)c1Cl)S(N)(=O)=O |  |  |  |  |  |  |  |  | Activity (Canis familiaris [8]): 6 equiv; Activity (Canis familiaris [9]): 4 equiv; Activity (Canis familiaris [10]): 6 equiv
CC(=C(C#N)C#N)c1ccc(OCC(=O)O)c(Cl)c1Cl | 123 | 38 | 125 | 2 |  |  |  |  | 
CCOC(=O)/C(C#N)=C/c1ccc(OCC(=O)O)cc1 | 25 | 29 | 25 | 2 | 79 | 43 | 16 | 1 | 
CS(=O)(=O)C(=Cc1ccc(OCC(=O)O)c(Cl)c1Cl)S(C)(=O)=O |  |  |  |  | 31 | 48 | 34 | 3 | 
CCOC(=O)C(=Cc1ccc(OCC(=O)O)cc1)C(=O)OCC |  |  |  |  | 44 | 45 | 20 | 1 | 
N#CC(C#N)=Cc1ccc(OCC(=O)O)cc1 | 64 | 10 | 45 | 2 |  |  |  |  | 
